Results on 2 molecules are retold here after ChEMBL document CHEMBL4312015, “Design, synthesis and 3D-QSAR analysis of novel thiopyranopyrimidine derivatives as potential antitumor agents inhibiting A549 and Hela cancer cells” (Eur J Med Chem, 2020).

The source made the active and inactive calls. No cut-off for these calls is given here.

Assay [1] relates to HeLa. Put plainly: Inhibition of EFGR protein expression in human HeLa cells after 24 hrs by Western blot analysis. The format is functional, cell-based. In outline: (§1)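 HeLa cells treated for 24 h with graded compound concentrations, with AZD9291 as positive control. Whole-cell lysates were made in RIPA buffer and protein measured by BCA. Equal protein was run on 10% SDS-PAGE, transferred to PVDF on ice, and probed for EGFR, p-EGFR and GAPDH.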
Background: In western blotting, separated proteins are transferred to a membrane and probed.

Assay [2] relates to A549. Briefly: Cell cycle arrest in human A549 cells assessed as accumulation at G2/M phase at 0.057 uM after 24 hrs by propidium iodide staining based FACSCalibur flow cytometry analysis (reference value: 3.45 %). The format is functional. Summed up:
(§2)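 A549 cells seeded in 6-well plates for 24 h, then treated for 24 h; vehicle was 0.1% DMSO. Cells were harvested as single-cell suspensions, fixed in 70% ice-cold ethanol for 12 h, and stained with propidium iodide. DNA content was measured by flow cytometry. AZD9291 at 0.462 uM was included as reference.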
A general note: In flow cytometry, cells or beads pass a laser one at a time.

Assay [3] concerns the target T1, Epidermal growth factor receptor (Homo sapiens, UniProt P00533). Put plainly: Inhibition of EFGR phosphorylation in human HeLa cells at 0.1 to 10 uM after 24 hrs by Western blot analysis. The format is cell-based. In outline: as §1
In assay [4] the target is T1, Epidermal growth factor receptor. Put plainly: Inhibition of wildtype EGFR (unknown origin) using biotin as substrate in presence of ATP by mobility shift assay based ELISA. (In general: In an ELISA, binding on a coated surface is turned into a signal by an enzyme label.)
Assay [5] concerns A549. Put plainly: Cell cycle arrest in human A549 cells assessed as accumulation at S phase at 0.057 uM after 24 hrs by propidium iodide staining based FACSCalibur flow cytometry analysis (reference value: 22.24 %). The format is functional. In outline:
as §2

Assay [6] relates to NCI-H1975. Put plainly: Antiproliferative activity human NCI-H1975 cells harboring EGFR T790M/L858R double mutant assessed as inhibition of cell growth at 10 uM after 72 hrs by MTT assay relative to control. The format is functional. The following applies: NCI-H1975, 72 h. In outline: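 H1975 cells exposed to compound at a single 10 uM concentration. Growth inhibition rate read by MTT after 72 h in 96-well plates, with AZD9291 as positive control. Values are an average of two separate determinations.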

In assay [7] the test system is A549. Briefly: Cell cycle arrest in human A549 cells assessed as accumulation at G0/G1 phase at 0.057 uM after 24 hrs by propidium iodide staining based FACSCalibur flow cytometry analysis (reference value: 74.31 %). The format is functional. In outline:
as §2

The subject of assay [8] is A549. Briefly: Induction of apoptosis in human A549 cells assessed as necrotic cells at 0.057 uM after 24 hrs by AnnexinV-FITC/propidium iodide staining based FACSCalibur flow cytometry analysis (reference value: 0.33 %). Format: functional.
Assay [9] deals with A549. Put plainly: Induction of apoptosis in human A549 cells assessed as early apoptotic cells at 0.057 uM after 24 hrs by AnnexinV-FITC/propidium iodide staining based FACSCalibur flow cytometry analysis (reference value: 3.51 %). Format: functional.
Assay [10] has as its target Epidermal growth factor receptor (Homo sapiens, UniProt P00533, L858R/T790M). Briefly: Inhibition of EGFR T790M/L858R double mutant (unknown origin) using biotin as substrate in presence of ATP by mobility shift assay based ELISA.
The test system of assay [11] is NCI-H1975. Put plainly: Antiproliferative activity against human NCI-H1975 cells harboring EGFR T790M/L858R double mutant assessed as inhibition of cell growth after 72 hrs by MTT assay. The format is functional, cell-based. Conditions: NCI-H1975, 72 h. In outline:
(§3)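 Cell lines from the Chinese Academy of Sciences cell collection, grown in 96-well plates with a range of compound concentrations for 72 h. Viability read by MTT, with AZD9291 as positive control. IC50 values are averages of three determinations per the methods section; table footnotes state an average of two separate determinations.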

Assay [12] deals with A549. Put plainly: Antiproliferative activity against human A549 cells assessed as inhibition of cell growth after 72 hrs by MTT assay. The following applies: A549, 72 h. The format is functional, cell-based. In outline: as §3
Assay [13] relates to A549. Briefly: Induction of apoptosis in human A549 cells assessed as viable cells at 0.057 uM after 24 hrs by AnnexinV-FITC/propidium iodide staining based FACSCalibur flow cytometry analysis (reference value: 94.42 %). Format: functional. The following applies: A549, 24 h, read-out: Activity.
The test system of assay [14] is A549. Briefly: Induction of apoptosis in human A549 cells assessed as late apoptotic cells at 0.057 uM after 24 hrs by AnnexinV-FITC/propidium iodide staining based FACSCalibur flow cytometry analysis (reference value: 1.74 %). The format is functional.
For another assay, the species on record is Homo sapiens. Briefly: Selectivity ratio of IC50 for wildtype EGFR (unknown origin) to IC50 for EGFR T790M/L858R double mutant (unknown origin) by mobility shift assay based ELISA.
The test system of assay [15] is HeLa. Put plainly: Antiproliferative activity against human HeLa cells assessed as inhibition of cell growth after 72 hrs by MTT assay. The format is functional, cell-based. In outline: as §3
In assay [16] the test system is A549. Put plainly: Induction of apoptosis in human A549 cells assessed as viable cells at 0.716 uM after 24 hrs by AnnexinV-FITC/propidium iodide staining based FACSCalibur flow cytometry analysis (reference value: 94.42 %). The following applies: A549, 24 h, read-out: Activity. Format: functional.
Assay [17] concerns A549. Briefly: Induction of apoptosis in human A549 cells assessed as late apoptotic cells at 0.716 uM after 24 hrs by AnnexinV-FITC/propidium iodide staining based FACSCalibur flow cytometry analysis (reference value: 1.74 %). Format: functional.
Assay [18] relates to A549. Briefly: Cell cycle arrest in human A549 cells assessed as accumulation at S phase at 0.716 uM after 24 hrs by propidium iodide staining based FACSCalibur flow cytometry analysis (reference value: 22.24 %). Format: functional. In outline: as §2
Assay [19] deals with A549. Briefly: Cell cycle arrest in human A549 cells assessed as accumulation at G0/G1 phase at 0.716 uM after 24 hrs by propidium iodide staining based FACSCalibur flow cytometry analysis (reference value: 74.31 %). The format is functional. Summed up: as §2
The test system of assay [20] is A549. Briefly: Induction of apoptosis in human A549 cells assessed as early apoptotic cells at 0.716 uM after 24 hrs by AnnexinV-FITC/propidium iodide staining based FACSCalibur flow cytometry analysis (reference value: 3.51 %). Format: functional.
Assay [21] has as its system A549. Put plainly: Induction of apoptosis in human A549 cells assessed as necrotic cells at 0.716 uM after 24 hrs by AnnexinV-FITC/propidium iodide staining based FACSCalibur flow cytometry analysis (reference value: 0.33 %). Format: functional.
Assay [22] concerns A549. Put plainly: Cell cycle arrest in human A549 cells assessed as accumulation at G2/M phase at 0.716 uM after 24 hrs by propidium iodide staining based FACSCalibur flow cytometry analysis (reference value: 3.45 %). Format: functional. Summed up:
as §2

T1 sequence (P00533 whole entry): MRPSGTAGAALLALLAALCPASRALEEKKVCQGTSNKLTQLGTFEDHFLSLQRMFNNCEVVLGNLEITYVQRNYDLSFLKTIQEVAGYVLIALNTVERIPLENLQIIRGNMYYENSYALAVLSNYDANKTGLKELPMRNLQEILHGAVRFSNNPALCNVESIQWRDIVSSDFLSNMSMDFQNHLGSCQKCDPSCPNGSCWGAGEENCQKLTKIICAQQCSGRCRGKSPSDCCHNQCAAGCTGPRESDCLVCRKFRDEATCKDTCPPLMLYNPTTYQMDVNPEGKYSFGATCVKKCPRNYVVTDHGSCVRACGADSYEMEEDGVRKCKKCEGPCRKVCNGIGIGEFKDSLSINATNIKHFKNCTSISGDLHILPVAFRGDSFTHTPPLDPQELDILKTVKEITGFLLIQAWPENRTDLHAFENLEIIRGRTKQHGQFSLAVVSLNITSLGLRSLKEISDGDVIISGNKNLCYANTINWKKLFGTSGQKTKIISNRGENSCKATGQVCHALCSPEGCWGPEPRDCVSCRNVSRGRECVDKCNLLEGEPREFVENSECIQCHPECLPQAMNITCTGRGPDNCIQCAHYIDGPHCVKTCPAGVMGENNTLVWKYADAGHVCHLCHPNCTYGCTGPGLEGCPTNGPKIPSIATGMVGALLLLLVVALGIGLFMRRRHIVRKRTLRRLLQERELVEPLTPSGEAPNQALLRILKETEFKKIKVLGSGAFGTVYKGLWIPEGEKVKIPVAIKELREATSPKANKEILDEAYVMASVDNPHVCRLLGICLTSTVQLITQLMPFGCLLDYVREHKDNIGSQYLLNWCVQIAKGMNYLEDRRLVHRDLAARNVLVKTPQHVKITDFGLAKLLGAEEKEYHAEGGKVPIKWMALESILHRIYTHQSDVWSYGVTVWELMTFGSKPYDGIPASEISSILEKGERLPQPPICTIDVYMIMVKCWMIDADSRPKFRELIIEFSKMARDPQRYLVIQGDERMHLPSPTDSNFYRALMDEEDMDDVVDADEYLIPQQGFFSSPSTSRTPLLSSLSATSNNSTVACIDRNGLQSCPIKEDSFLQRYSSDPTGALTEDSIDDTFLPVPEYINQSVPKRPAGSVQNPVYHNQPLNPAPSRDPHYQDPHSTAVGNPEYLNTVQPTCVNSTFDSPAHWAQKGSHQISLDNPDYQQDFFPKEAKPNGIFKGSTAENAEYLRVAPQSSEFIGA
Epidermal growth factor receptor (Homo sapiens, UniProt P00533, L858R/T790M), sequence (P00533 25-1210 T790M/L858R limits assumed): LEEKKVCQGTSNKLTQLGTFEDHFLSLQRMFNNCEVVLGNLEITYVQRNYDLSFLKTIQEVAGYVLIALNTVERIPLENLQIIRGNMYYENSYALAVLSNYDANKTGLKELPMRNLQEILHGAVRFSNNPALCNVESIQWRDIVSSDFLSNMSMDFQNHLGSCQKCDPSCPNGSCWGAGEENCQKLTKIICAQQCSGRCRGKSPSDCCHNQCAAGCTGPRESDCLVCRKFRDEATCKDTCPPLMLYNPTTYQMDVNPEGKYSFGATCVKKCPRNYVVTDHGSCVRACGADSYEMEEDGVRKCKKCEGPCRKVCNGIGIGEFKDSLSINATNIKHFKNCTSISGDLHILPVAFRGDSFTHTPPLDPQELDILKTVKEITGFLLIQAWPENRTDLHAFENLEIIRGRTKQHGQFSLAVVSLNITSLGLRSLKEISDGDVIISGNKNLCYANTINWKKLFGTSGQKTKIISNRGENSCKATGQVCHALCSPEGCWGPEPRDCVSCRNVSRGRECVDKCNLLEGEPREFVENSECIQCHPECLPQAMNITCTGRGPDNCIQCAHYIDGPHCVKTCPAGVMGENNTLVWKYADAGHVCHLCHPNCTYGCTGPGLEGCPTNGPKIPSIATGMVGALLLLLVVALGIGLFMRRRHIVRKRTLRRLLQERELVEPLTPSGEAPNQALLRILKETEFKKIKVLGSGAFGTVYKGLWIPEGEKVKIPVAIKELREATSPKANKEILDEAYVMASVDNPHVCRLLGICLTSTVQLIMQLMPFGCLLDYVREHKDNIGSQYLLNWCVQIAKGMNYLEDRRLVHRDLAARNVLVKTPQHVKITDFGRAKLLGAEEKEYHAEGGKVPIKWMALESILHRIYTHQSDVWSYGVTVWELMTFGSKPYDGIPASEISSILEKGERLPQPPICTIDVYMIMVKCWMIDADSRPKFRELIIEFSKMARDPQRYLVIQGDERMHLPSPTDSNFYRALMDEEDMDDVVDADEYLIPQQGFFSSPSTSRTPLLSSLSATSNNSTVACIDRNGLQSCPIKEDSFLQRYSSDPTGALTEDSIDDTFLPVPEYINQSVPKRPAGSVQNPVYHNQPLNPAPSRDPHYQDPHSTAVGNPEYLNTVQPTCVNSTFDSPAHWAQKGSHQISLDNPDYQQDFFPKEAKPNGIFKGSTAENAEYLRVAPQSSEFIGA

The term inhibition denotes the percentage by which the read-out fell short of the control. For `CCC/C=C\C(=O)Nc1cc(Nc2nc3c(c(-c4cn(C)c5ccccc45)n2)CS(=O)(=O)CC3)c(OC)cc1N(C)CCN(C)C`, the inhibition result in the assay with HeLa [1] is “Dose-dependent effect”. Further, the Activity with A549 [2] came out at 10.63%; with A549 [5] it was 20.2%; in the assay with A549 [7], 69.17%; with A549 [8], 0.08%; with A549 [9] it was 5.87%; with A549 [14] it was 5.92%. For the same molecule, in assay [3], the inhibition entry was “inactive”. The IC50 in assay [4] was greater than 2000 nM; in assay [10], 16 nM; with NCI-H1975 [11], 916 nM; in the assay with A549 [12], 57 nM; in the assay on HeLa [15] (read-out: IC50), 104 nM; with HeLa [15] (read-out: pIC50 (converted)), 104 nM. Besides, the inhibition at 10 µM in the assay with NCI-H1975 [6] was 99.5%. For the same molecule, in the assay with A549 [13], the viability at 0.057 µM is 88.1%. For the same molecule, in the assay listed under Homo sapiens, the Ratio IC50 was greater than 125.
As for `C=C(Cl)C(=O)Nc1cc(Nc2nc3c(c(-c4cn(C)c5ccccc45)n2)CSCC3)c(OC)cc1N(C)CCN(C)C`, the viability at 0.716 µM in the assay on A549 [16] is 85.9%. The Activity in the assay with A549 [17] came out at 5.99%; in the assay with A549 [18] it was 27.14%; with A549 [19] it was 60.51%; in the assay on A549 [20], 7.56%; with A549 [21], 0.6%; with A549 [22] it was 12.35%. In addition, the IC50 is 570 nM in assay [4]; 31 nM in [10]; 4210 nM in the assay on NCI-H1975 [11]; 716 nM with A549 [12]; 1000 nM in the assay on HeLa [15] (read-out: IC50); 1000 nM in the assay with HeLa [15] (read-out: pIC50 (converted)). In addition, the inhibition at 10 µM in the assay on NCI-H1975 [6] was 99.6%. In addition, in the assay filed under Homo sapiens, the Ratio IC50 was 18.4.
